Assay results reported in ChEMBL document CHEMBL1132144, “Synthesis of 9-O-substituted derivatives of 9-hydroxy-5, 6-dimethyl-6H-pyrido[4,3-b]carbazole-1-carboxylic acid (2-(dimethylamino)ethyl)amide and their 10- and 11-methyl analogues with improved antitumor activity” (J Med Chem, 1999).
Several values for one entry are separate records, joined by “and”; a condition that tells them apart may be missing. Equal values may be shown once.

Columns and labels:
[1] = test system: Mus musculus; assay: Long-term survivors among 6 mice infected with P388 leukemia, scored on day 60 at 160 mg/kg dose; type: functional
How it was run: (§1)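 B6D2F1 mice in groups of 6–7 were inoculated ip on day 0 with 10^6 P388 cells. Dihydrochloride salts were dissolved in water and given iv on day 1 or on days 1, 5 and 9. Doses ranged from a low nontoxic dose to a toxic one. Long-term survivors were counted at day 60.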

[2] = test system: Mus musculus; assay: Long-term survivors among 6 mice infected with P388 leukemia, scored on day 60 at 80 mg/kg dose; type: functional; how it was run: as §1
[3] = test system: B16; assay: Inhibition of murine B16 melanoma cell proliferation measured by the MTT assay; type: functional, cell-based; settings: Mus musculus
How it was run: (§2)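 Murine L1210 leukemia and B16 melanoma cells were grown in RPMI 1640 with 10% fetal calf serum, 2 mM L-glutamine, penicillin/streptomycin and 10 mM HEPES (pH 7.4). Cells were exposed to nine serial drug dilutions in triplicate for about four doubling times (L1210 48 h, B16 96 h), then read by microculture tetrazolium (MTT) assay. IC50 is the concentration halving optical density versus untreated controls, averaged over ≥2 independent experiments.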

[4] = test system: Mus musculus; assay: Percent median survival time of mice intraperitoneally injected with P388 leukemia was determined from tested at 80 mg/kg at day1,5,9 dose to that of control; type: functional; settings: route intraperitoneal
How it was run: (§3)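 P388 leukemia in B6D2F1 mice (groups of 6–7), 10^6 cells inoculated ip on day 0. Dihydrochloride salts were dissolved in water and given iv on day 1 or on days 1, 5, 9. Three doses were tested, then five if active. %T/C = median survival treated/control × 100, reported at the optimal dose (no toxic death, weight loss <20%), from one or two representative experiments.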

[5] = test system: L1210; assay: Inhibition of murine L1210 leukemia cell proliferation measured by the MTT assay; type: functional, cell-based; settings: Mus musculus; how it was run: as §2
[6] = test system: Mus musculus; assay: Percent median survival time of mice intraperitoneally injected with P388 leukemia was determined from tested at 160 mg/kg at day1 dose to that of control; type: functional; how it was run: as §3
[7] = test system: Mus musculus; assay: Percent median survival time of mice injected with B16 melanoma, at a intraperitoneal compound dose of 20 mg/kg
[8] = test system: Mus musculus; assay: Percent median survival time of mice intraperitoneally injected with P388 leukemia was determined from tested at 40 mg/kg at day1,5,9 dose to that of control; type: functional; settings: route intraperitoneal; how it was run: as §3
[9] = test system: Mus musculus; assay: Long-term survivors among 6 mice infected with P388 leukemia, scored on day 60 at 40 mg/kg dose; type: functional; how it was run: as §1
[10] = test system: Mus musculus; assay: Long-term survivors among 6 mice infected with P388 leukemia, scored on day 90 at 20 mg/kg dose; type: functional
[11] = test system: Mus musculus; assay: Long-term survivors among 7 mice infected with P388 leukemia, scored on day 90 at 10 mg/kg dose; type: functional
[12] = test system: Mus musculus; assay: Percent median survival time of mice injected with B16 melanoma, at a intraperitoneal compound dose of 10 mg/kg
[13] = test system: Mus musculus; assay: Long-term survivors among 7 mice infected with B16 melanoma, scored on day 90 at 20 mg/kg dose on day 1; type: functional
[14] = test system: Mus musculus; assay: Percent median survival time of mice injected with P388 leukemia, at a subcutaneous compound dose of 20 mg/kg; type: functional
[15] = test system: Mus musculus; assay: Long-term survivors among 7 mice infected with P388 leukemia, scored on day 60 at 20 mg/kg dose on day 1; type: functional
How it was run: (§4)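 B6D2F1 mice in groups of 6–7 received 10^6 P388 cells ip on day 0. Dihydrochloride salts dissolved in water were injected iv on day 1 or on days 1, 5 and 9, at three doses and then five. Read-outs were % T/C (median survival treated/control × 100) and long-term survivors on day 60, both at the optimal dose (no toxic death, weight loss <20%).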

[16] = test system: Mus musculus; assay: Percent median survival time of mice injected with P388 leukemia, at a subcutaneous compound dose of 10 mg/kg; type: functional
[17] = test system: Mus musculus; assay: Percent median survival time of mice injected with B16 melanoma, at a intraperitoneal compound dose of 5 mg/kg
[18] = test system: Mus musculus; assay: Long-term survivors among 7 mice infected with P388 leukemia, scored on day 60 at 10 mg/kg dose on day 1; type: functional; how it was run: as §4
[19] = test system: Mus musculus; assay: Percent median survival time of mice injected with P388 leukemia, at a intravenous compound dose of 5 mg/kg
[20] = test system: Mus musculus; assay: Long-term survivors among 7 mice infected with B16 melanoma, scored on day 90 at 10 mg/kg dose on day 1; type: functional
[21] = test system: Mus musculus; assay: Percent median survival time of mice injected with B16 melanoma, at a intraperitoneal compound dose of 40 mg/kg
[22] = test system: Mus musculus; assay: Percent median survival time of mice injected with P388 leukemia, at a intravenous compound dose of 80 mg/kg
[23] = test system: Mus musculus; assay: Long-term survivors among 7 mice infected with P388 leukemia, scored on day 60 at 160 mg/kg dose on day 1; type: functional; how it was run: as §4
[24] = test system: Mus musculus; assay: Percent median survival time of mice injected with P388 leukemia, at a subcutaneous compound dose of 160 mg/kg; type: functional
[25] = test system: Mus musculus; assay: Long-term survivors among 7 mice infected with B16 melanoma, scored on day 90 at 160 mg/kg dose on day 1; type: functional
[26] = test system: Mus musculus; assay: Long-term survivors among 7 mice infected with P388 leukemia, scored on day 60 at 40 mg/kg dose on day 1; type: functional; how it was run: as §4
[27] = test system: Mus musculus; assay: Long-term survivors among 7 mice infected with B16 melanoma, scored on day 90 at 40 mg/kg dose on day 1; type: functional
[28] = test system: Mus musculus; assay: Percent median survival time of mice injected with P388 leukemia, at a intravenous compound dose of 40 mg/kg

In the case of Cc1c2ccnc(C(=O)NCCN(C)C)c2cc2c3cc(OC(=O)N4CCN(C)CC4)ccc3n(C)c12, the LTS [1] is reported as 0, the LTS [2] is reported as 0 and the IC50 [3] is reported as 2470 nM. For the same compound, the T/C [4] was 134%, the IC50 [5] was 1300 nM and the T/C [6] was 146%. For the same compound, the T/C [7] was 159%.
Work on Cc1c2ccnc(C(=O)NCCN(C)C)c2cc2c3cc(OS(C)(=O)=O)ccc3n(C)c12 yielded an LTS [1] of 0, a T/C [8] of 106% and an LTS [9] of 0. It also gave an LTS [10] of 0, an IC50 [3] of 782 nM and an IC50 [5] of 868 nM. The T/C [6] was 96% and the T/C [7] was 142%.
In the case of Cc1c2ccnc(C(=O)NCCN(C)C)c2cc2c3cc(OP(=O)(O)O)ccc3n(C)c12, the LTS [1] is reported as 1, the T/C [8] is reported as 405% and the LTS [11] is reported as 0. It also gave an LTS [9] of 1, a T/C [12] of 171% and an IC50 [3] of 4.1 nM. The IC50 [5] was 50.5 nM and the T/C [6] was 239%.
Compound COC(=O)CCCC(=O)Oc1ccc2c(c1)c1cc3c(C(=O)NCCN(C)C)nccc3c(C)c1n2C has an LTS [13] of 0, a T/C [14] of 145% and an LTS [15] of 0. For the same compound, the T/C [16] was 158%, the IC50 [3] was 7.1 nM and the T/C [17] was 144%. For the same compound, the IC50 [5] was 5.4 nM.
In the case of CCCCCCCCCCCCN(C)C(=O)Oc1ccc2c(c1)c1cc3c(C(=O)NCCN(C)C)nccc3c(C)c1n2C, the LTS [18] is reported as 0, the T/C [19] is reported as 100% and the LTS [20] is reported as 0. The T/C [21] was 115%, the T/C [16] was 103% and the IC50 [3] was 3260 nM. The IC50 [5] was 2870 nM.
For Cc1c2ccnc(C(=O)NCCN(C)C)c2cc2c3cc(OC(=O)CCCCCCC(=O)O)ccc3n(C)c12, the T/C [22] was over 645%, the LTS [23] was 0 and the T/C [24] was 287%. For the same compound, the LTS [25] was 0, the IC50 [3] was 3.1 nM and the IC50 [5] was 53.2 nM.
For CCOC(=O)CCNC(=O)Oc1ccc2c(c1)c1cc3c(C(=O)NCCN(C)C)nccc3c(C)c1n2C, the T/C [14] was 95%, the T/C [12] was 115% and the LTS [26] was 0. It also gave an IC50 [3] of 5.7 nM, an LTS [27] of 0 and an IC50 [5] of 16.4 nM. For the same compound, the T/C [28] was 97%.
Cc1c2ccnc(C(=O)NCCN(C)C)c2cc2c3cc(OC(=O)CCCCC4CCSS4)ccc3n(C)c12 (stereo not drawn) was tested, and the LTS [18] was 0, the LTS [20] was 0 and the T/C ([16]; 10 mg/kg) was 118% and 129%. The IC50 [3] was 14 nM, the T/C [17] was 140% and the IC50 [5] was 118 nM.
Cc1c2ccnc(C(=O)NCCN(C)C)c2cc2c3cc(OC(=O)CCCCC(=O)OCc4ccccc4)ccc3n(C)c12 was tested, and the LTS [13] was 0, the T/C [14] was 124% and the LTS [15] was 0. The T/C [21] was 102%, the T/C [16] was 128% and the IC50 [3] was 58.4 nM. For the same compound, the IC50 [5] was 109 nM.
